Measured values as given in ChEMBL document CHEMBL3875165, “Novel broad-spectrum and long-acting parenteral cephalosporins having an acyl cyanamide moiety at the C-3 terminal: Synthesis and structure-activity relationships” (Eur J Med Chem, 2016).

Key:
[1] = tested on: Streptococcus pneumoniae; assay: Antibacterial activity against penicillin-resistant Streptococcus pneumoniae SR16750 after 20 hrs by agar dilution method; format: functional; details: SR16750, 20 h
Method in brief: (§1)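 Agar dilution on Sensitivity Disk Agar-N. Overnight Mueller Hinton broth cultures were diluted to about 10^6 CFU/mL, and 1 µL spots were placed on agar plates holding 2-fold serial dilutions of antibiotic. Plates were incubated 20 h at 37 °C and then MICs were scored.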

[2] = tested on: Staphylococcus aureus; assay: Antibacterial activity against Staphylococcus aureus SMITH after 20 hrs by agar dilution method; format: functional
Method in brief: (§2)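 Agar dilution MIC on Sensitivity Disk Agar-N with 2-fold serial drug dilutions. Overnight Mueller Hinton broth cultures were diluted to about 10^6 CFU/mL, and 1 µL spots were applied. Plates were incubated 20 h at 37 °C before scoring.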

[3] = tested on: Haemophilus influenzae; assay: Antibacterial activity against beta-lactamase non-producing penicillin-resistant Haemophilus influenzae SR24106 after 20 hrs by agar dilution method; format: functional; details: SR24106, 20 h; method in brief: as §1
[4] = Total clearance in mouse at 20 mg/kg, iv administered as bolus dose by band-culture bioassay; details: in vivo
[5] = tested on: Moraxella catarrhalis; assay: Antibacterial activity against Moraxella catarrhalis SR24290 after 20 hrs by agar dilution method; format: functional; details: SR24290, 20 h; method in brief: as §2
[6] = tested on: Streptococcus pneumoniae; assay: Antibacterial activity against penicillin-resistant Streptococcus pneumoniae SR16675 after 20 hrs by agar dilution method; format: functional; details: SR16675, 20 h; method in brief: as §1
[7] = Protein binding in cynomolgus monkey plasma after 30 mins by ultra-filtration method; format: ADME, cell-free, Macaca fascicularis; details: read-out: PPB (converted)
Method in brief: (§3)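 Mouse or monkey plasma was adjusted to pH 7 with CO2 and spiked with compound to a final 10 µg/ml. It was incubated 30 min at 37 °C, then ultrafiltered by centrifugation at 3200 rpm for 30 min at 25 °C. Free drug in the filtrate was measured by bioassay to give the bound fraction.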

[8] = AUC (0 to infinity) in monkey at 20 mg/kg, iv administered as bolus dose by HPLC method; format: ADME, organism-based, Macaca mulatta; set-up: dose 20 mg/kg, time infinity, route intravenous; details: rhesus monkey, in vivo
Method in brief: (§4)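 Three monkeys per group received a single iv bolus of 20 mg/kg (1 mL/kg). Plasma levels were measured by HPLC. AUC0-∞, CLtot and T1/2 came from a 2-compartment fit.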

[9] = tested on: Haemophilus influenzae; assay: Antibacterial activity against beta-lactamase non-producing penicillin-resistant Haemophilus influenzae SR11435 after 20 hrs by agar dilution method; format: functional; details: SR11435, 20 h; method in brief: as §1
[10] = tested on: Escherichia coli; assay: Antibacterial activity against Escherichia coli NIHJ JC-2 after 20 hrs by agar dilution method; format: functional; details: NIHJ JC-2, 20 h; method in brief: as §2
[11] = AUC (0 to infinity) in mouse at 20 mg/kg, iv administered as bolus dose by band-culture bioassay; details: in vivo
[12] = Half life in monkey at 20 mg/kg, iv administered as bolus dose by HPLC method; format: ADME, organism-based, Macaca mulatta; details: rhesus monkey, in vivo; method in brief: as §4
[13] = Protein binding in ICR mouse plasma after 30 mins by ultra-filtration method; format: ADME, cell-free; details: read-out: PPB (converted); method in brief: as §3
[14] = Half life in mouse at 20 mg/kg, iv administered as bolus dose by band-culture bioassay; details: in vivo
[15] = Total clearance in monkey at 20 mg/kg, iv administered as bolus dose by HPLC method; format: ADME, organism-based, Macaca mulatta; details: rhesus monkey, in vivo; method in brief: as §4

Compound | MIC [1] | MIC [2] | MIC [3] | clearance [4] | MIC [5] | MIC [6] | fraction unbound at 0.5 h [7] | AUC [8] | MIC [9] | MIC [10] | AUC(0-inf) [11] | half-life [12] | fraction unbound at 0.5 h [13] | half-life [14] | clearance [15]
CCO/N=C(\C(=O)N[C@@H]1C(=O)N2C(C(=O)[O-])=C(/C=C/C[n+]3ccc(-c4cc(/C([O-])=N/C#N)n(C)c4)cc3)CS[C@H]12)c1csc(N)n1.[Na+] | 0.5 mg/L | 0.5 mg/L | 0.125 mg/L | 0.768 L/h/kg | 8 mg/L | 0.25 mg/L | 0.23 | 32.1 µg·h/mL | 0.063 mg/L | 0.25 mg/L | 26 µg·h/mL | 245 min | 0.67 | 52.2 min | –
CCO/N=C(\C(=O)N[C@@H]1C(=O)N2C(C(=O)[O-])=C(C[n+]3ccc(-c4cc(/C([O-])=N/C#N)[nH]n4)cc3)CS[C@H]12)c1csc(N)n1.[Na+] (stereo in doubt) | 0.5 mg/L | 1 mg/L | 0.25 mg/L | 1.85 L/h/kg | 0.5 mg/L | 0.25 mg/L | – | – | 0.063 mg/L | 0.5 mg/L | 10.8 µg·h/mL | – | 0.77 | 68.4 min | –
CCO/N=C(\C(=O)N[C@@H]1C(=O)N2C(C(=O)[O-])=C(/C=C/C[n+]3ccc(-c4csc(/C([O-])=N/C#N)n4)cc3)CS[C@H]12)c1csc(N)n1.[Na+] | 0.25 mg/L | 0.5 mg/L | 0.25 mg/L | 0.732 L/h/kg | 2 mg/L | 0.125 mg/L | 0.23 | 48 µg·h/mL | 0.063 mg/L | 0.125 mg/L | 27.4 µg·h/mL | 310 min | 0.69 | 44.4 min | –
CCO/N=C(\C(=O)N[C@@H]1C(=O)N2C(C(=O)[O-])=C(C[n+]3ccc(-c4cc(/C([O-])=N/C#N)[nH]n4)cc3)CS[C@H]12)c1nc(N)sc1Cl.[Na+] | 0.25 mg/L | 1 mg/L | 2 mg/L | 0.48 L/h/kg | 0.125 mg/L | 0.125 mg/L | – | – | 0.25 mg/L | 2 mg/L | 41.5 µg·h/mL | – | 0.43 | 35.4 min | –
CCO/N=C(\C(=O)N[C@@H]1C(=O)N2C(C(=O)[O-])=C(/C=C/C[n+]3ccc4c(/C([O-])=N\C#N)cccc4c3)CS[C@H]12)c1csc(N)n1.[Na+] | 0.5 mg/L | 0.5 mg/L | 0.125 mg/L | 1.41 L/h/kg | 2 mg/L | 0.25 mg/L | 0.42 | 10.6 µg·h/mL | 0.063 mg/L | 0.125 mg/L | 14.2 µg·h/mL | 91.2 min | 0.97 | 43.8 min | 0.0954 L/h/kg
CCO/N=C(\C(=O)N[C@@H]1C(=O)N2C(C(=O)[O-])=C(/C=C\C[n+]3ccc(-c4cc(/C([O-])=N/C#N)[nH]n4)cc3)CS[C@H]12)c1csc(N)n1.[Na+] | 1 mg/L | 0.25 mg/L | 0.5 mg/L | – | 1 mg/L | 0.5 mg/L | – | – | 0.25 mg/L | 0.125 mg/L | – | – | – | – | –
CCO/N=C(\C(=O)N[C@@H]1C(=O)N2C(C(=O)[O-])=C(/C=C/C[n+]3cccc(/C([O-])=N/C#N)c3)CS[C@H]12)c1csc(N)n1.[Na+] | 0.5 mg/L | 0.5 mg/L | 0.125 mg/L | 1.42 L/h/kg | 2 mg/L | 0.25 mg/L | 0.67 | 9.5 µg·h/mL | 0.063 mg/L | 0.125 mg/L | 14.1 µg·h/mL | 79.8 min | 0.94 | 33 min | 0.107 L/h/kg
CCO/N=C(\C(=O)N[C@@H]1C(=O)N2C(C(=O)[O-])=C(/C=C/C[n+]3ccc(-c4c[nH]c(/C([O-])=N/C#N)c4)cc3)CS[C@H]12)c1csc(N)n1.[Na+] | 0.25 mg/L | 0.25 mg/L | 0.125 mg/L | 1.13 L/h/kg | 8 mg/L | 0.125 mg/L | 0.3 | 20.2 µg·h/mL | 0.063 mg/L | 0.125 mg/L | 17.6 µg·h/mL | 255 min | 0.75 | 55.8 min | 0.0504 L/h/kg
CCO/N=C(\C(=O)N[C@@H]1C(=O)N2C(C(=O)[O-])=C(/C=C/C[n+]3cccc4cc(/C([O-])=N/C#N)ccc43)CS[C@H]12)c1csc(N)n1.[Na+] | 0.5 mg/L | 0.25 mg/L | 0.125 mg/L | 1.54 L/h/kg | 0.5 mg/L | 0.25 mg/L | 0.63 | 8.2 µg·h/mL | 0.031 mg/L | 0.125 mg/L | 12.9 µg·h/mL | 104 min | 0.9 | 57 min | 0.125 L/h/kg
CCO/N=C(\C(=O)N[C@@H]1C(=O)N2C(C(=O)[O-])=C(/C=C/C[n+]3ccc(-c4csc(/C([O-])=N/C#N)c4)cc3)CS[C@H]12)c1csc(N)n1.[Na+] | 0.25 mg/L | 0.25 mg/L | 0.125 mg/L | 0.66 L/h/kg | 2 mg/L | 0.125 mg/L | 0.36 | 25.9 µg·h/mL | 0.063 mg/L | 0.125 mg/L | 30.4 µg·h/mL | 280 min | 0.63 | 45 min | 0.0396 L/h/kg
CCO/N=C(\C(=O)N[C@@H]1C(=O)N2C(C(=O)[O-])=C(/C=C/C[n+]3ccc(-c4c[nH]c(/C([O-])=N/C#N)c4C)cc3)CS[C@H]12)c1csc(N)n1.[Na+] | 0.125 mg/L | 0.25 mg/L | 0.125 mg/L | 0.912 L/h/kg | 4 mg/L | 0.125 mg/L | 0.16 | 42.2 µg·h/mL | 0.063 mg/L | 0.125 mg/L | 22 µg·h/mL | 311 min | 0.54 | 51.6 min | 0.024 L/h/kg
CCO/N=C(\C(=O)N[C@@H]1C(=O)N2C(C(=O)[O-])=C(/C=C/C[n+]3cccc4cc(/C([O-])=N/C#N)[nH]c43)CS[C@H]12)c1csc(N)n1.[Na+] | 0.5 mg/L | 0.5 mg/L | 0.25 mg/L | 0.9 L/h/kg | 0.5 mg/L | 0.25 mg/L | 0.06 | 29.2 µg·h/mL | 0.063 mg/L | 0.125 mg/L | 22.2 µg·h/mL | 261 min | 0.67 | 38.4 min | 0.0342 L/h/kg
CO/N=C(\C(=O)N[C@@H]1C(=O)N2C(C(=O)[O-])=C(C[n+]3ccc(-c4cc(/C([O-])=N/C#N)[nH]n4)cc3)CS[C@H]12)c1csc(N)n1.[Na+] (stereo in doubt) | 0.5 mg/L | 1 mg/L | 0.25 mg/L | 1.1 L/h/kg | 2 mg/L | 0.25 mg/L | – | – | 0.063 mg/L | 0.25 mg/L | 18.1 µg·h/mL | – | 0.85 | 54.6 min | –
CCCO/N=C(\C(=O)N[C@@H]1C(=O)N2C(C(=O)[O-])=C(C[n+]3ccc(-c4cc(/C([O-])=N/C#N)[nH]n4)cc3)CS[C@H]12)c1csc(N)n1.[Na+] (stereo in doubt) | 0.5 mg/L | 0.5 mg/L | 1 mg/L | 2.24 L/h/kg | 1 mg/L | 0.25 mg/L | – | – | 0.063 mg/L | 1 mg/L | 8.9 µg·h/mL | – | 0.63 | 58.8 min | –
N#C/N=C(\[O-])c1cc(-c2cc[n+](CC3=C(C(=O)[O-])N4C(=O)[C@@H](NC(=O)/C(=N\OCCF)c5csc(N)n5)[C@H]4SC3)cc2)n[nH]1.[Na+] (stereo in doubt) | 0.5 mg/L | 1 mg/L | 0.125 mg/L | 1.57 L/h/kg | 1 mg/L | 0.25 mg/L | – | – | 0.063 mg/L | 0.25 mg/L | 12.7 µg·h/mL | – | 0.76 | 63.6 min | –
CCO/N=C(\C(=O)N[C@@H]1C(=O)N2C(C(=O)[O-])=C(C=CC[n+]3ccc(-c4cc(/C([O-])=N/C#N)[nH]n4)cc3)CS[C@H]12)c1csc(N)n1.[Na+] | 0.5 mg/L | 0.25 mg/L | 0.25 mg/L | 1.15 L/h/kg | 1 mg/L | 0.25 mg/L | – | – | 0.125 mg/L | 0.125 mg/L | 17.4 µg·h/mL | – | 0.76 | 51 min | –
